From ChEMBL document CHEMBL1641591, “Inhibition of monoamine oxidase by selected C5- and C6-substituted isatin analogues” (Bioorg Med Chem, 2011)

Assays:
[1] = target: T1, Amine oxidase [flavin-containing] A (Homo sapiens, UniProt P21397); experiment: Inhibition of human recombinant MAOA expressed in insect cells by fluorescence assay
T1 sequence (P21397 whole entry): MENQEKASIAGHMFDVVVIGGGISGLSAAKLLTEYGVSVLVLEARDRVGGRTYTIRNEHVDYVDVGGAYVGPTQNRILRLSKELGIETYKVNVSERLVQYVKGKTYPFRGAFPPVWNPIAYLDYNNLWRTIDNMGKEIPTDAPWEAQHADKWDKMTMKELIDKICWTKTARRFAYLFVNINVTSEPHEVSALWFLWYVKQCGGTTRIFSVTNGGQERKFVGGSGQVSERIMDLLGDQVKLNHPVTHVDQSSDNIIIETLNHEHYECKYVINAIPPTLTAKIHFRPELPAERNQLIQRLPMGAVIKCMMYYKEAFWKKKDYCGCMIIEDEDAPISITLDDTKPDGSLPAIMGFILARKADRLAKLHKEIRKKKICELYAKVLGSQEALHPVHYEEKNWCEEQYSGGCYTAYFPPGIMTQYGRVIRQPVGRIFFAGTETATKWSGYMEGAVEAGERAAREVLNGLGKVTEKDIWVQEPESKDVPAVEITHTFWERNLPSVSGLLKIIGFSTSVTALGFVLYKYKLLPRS
How it was run: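 Insect-cell microsomal recombinant human MAO-A (0.0075 mg/mL) in 100 mM potassium phosphate, pH 7.4, made isotonic with KCl, with 45 µM kynuramine. Incubated 20 min at 37 °C and stopped with NaOH. 4-Hydroxyquinoline was read by fluorescence (ex 310/em 400 nm) against a calibration curve.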

[2] = target: T2, Amine oxidase [flavin-containing] B (Homo sapiens, UniProt P27338); experiment: Inhibition of human recombinant MAOB expressed in insect cells by fluorescence assay; type: cell-based
T2 sequence (P27338 whole entry): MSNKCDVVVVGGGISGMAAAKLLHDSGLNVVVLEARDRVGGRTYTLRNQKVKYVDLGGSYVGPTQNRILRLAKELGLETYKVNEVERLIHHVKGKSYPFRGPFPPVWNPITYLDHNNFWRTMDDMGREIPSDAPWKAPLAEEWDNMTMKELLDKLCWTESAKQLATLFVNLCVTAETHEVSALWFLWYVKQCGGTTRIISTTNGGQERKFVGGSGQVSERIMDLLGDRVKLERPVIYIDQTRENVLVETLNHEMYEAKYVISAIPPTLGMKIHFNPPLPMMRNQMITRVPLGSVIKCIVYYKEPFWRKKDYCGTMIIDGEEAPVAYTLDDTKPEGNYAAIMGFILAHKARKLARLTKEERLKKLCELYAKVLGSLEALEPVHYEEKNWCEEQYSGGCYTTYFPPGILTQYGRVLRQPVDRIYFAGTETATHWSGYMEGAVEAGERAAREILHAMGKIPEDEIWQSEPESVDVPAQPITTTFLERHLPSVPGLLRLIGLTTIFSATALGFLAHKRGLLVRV

[3] = species on record: Homo sapiens; experiment: Selectivity ratio of Ki for human recombinant MAOA to Ki for human recombinant MAOB
How it was run: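 Ki values were obtained from duplicate kynuramine-oxidation IC50 data for insect-cell recombinant human MAO-A and MAO-B by the Cheng–Prusoff equation. […] The ratio is Ki(MAO-A)/Ki(MAO-B).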

[4] = target: T1, Amine oxidase [flavin-containing] A; experiment: Inhibition of human recombinant MAOA expressed in insect cells at 9.76 uM by fluorescence assay; settings: TDE = time-dependent effect
How it was run: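 Reversibility test: recombinant human MAO-A (0.03 mg/mL) was preincubated 0, 15, 30 or 60 min at 37 °C with 9.76 µM inhibitor in isotonic pH 7.4 phosphate buffer. […] Residual rate was measured by 4-hydroxyquinoline fluorescence, in triplicate, mean ± SD.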

[5] = target: T2, Amine oxidase [flavin-containing] B; experiment: Inhibition of human recombinant MAOB expressed in insect cells at 2.8 uM by fluorescence assay; settings: TDE = time-dependent effect
[6] = target: T2, Amine oxidase [flavin-containing] B; experiment: Competitive inhibition of human recombinant MAOB expressed in insect cells at 0.125 to 0.5 uM by Lineweaver-Burk plot analysis
How it was run: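 Recombinant human MAO-B from insect cells (0.015 mg/mL) was run with 15–90 µM kynuramine, without inhibitor and with 0.125, 0.25 or 0.5 µM inhibitor. The assay was otherwise the standard fluorescence procedure. Lineweaver–Burk plots were fitted by linear regression.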

[7] = target: T1, Amine oxidase [flavin-containing] A; experiment: Competitive inhibition of human recombinant MAOA expressed in insect cells at 2.5 to 10 uM by Lineweaver-Burk plot analysis
[8] = target: T2, Amine oxidase [flavin-containing] B; experiment: Inhibition of human recombinant MAOB expressed in insect cells at 100 uM by fluorescence assay
[9] = target: T1, Amine oxidase [flavin-containing] A; experiment: Inhibition of human recombinant MAOA expressed in insect cells at 100 uM by fluorescence assay

Row | IC50 [1] | Ki [1] | IC50 [2] | Ki [2] | Ratio Ki [3] | inhibition (INH) [4] | inhibition (INH) [5] | inhibition (INH) [6] | inhibition (INH) [7] | inhibition (INH) [9] | SMILES | inhibition (INH) [8]
1 | 191 µM | 50.3 µM | 12.8 µM | 5.51 µM | 9.13 |  |  |  |  |  | Nc1ccc(OCc2ccccc2)cc1 [4-BENZYLOXYANILINE] | 
2 | 466 µM | 123 µM | 23.4 µM | 10.1 µM | 12.2 |  |  |  |  |  | Nc1cccc(OCc2ccccc2)c1 [3-(BENZYLOXY)ANILINE] | 
3 | 91.4 µM | 24.1 µM | 303 µM | 131 µM | 0.185 |  |  |  |  |  | Nc1ccc(Oc2ccccc2)cc1 [4-PHENOXYANILINE] | 
4 | 25.3 µM | 6.67 µM | 6.34 µM | 2.73 µM | 2.44 |  |  |  |  |  | Nc1ccc(/C=C/c2ccccc2)cc1 [(E)-4-STYRYLANILINE] | 
5 | 131 µM | 34.5 µM |  |  |  |  |  |  |  |  | Nc1ccc(CCc2ccccc2)cc1 | 
6 |  |  | 5.55 µM | 2.39 µM |  |  |  |  |  | Not Active | Cl.Nc1ccc(CCCCc2ccccc2)cc1 | 
7 | 72.4 µM | 19.1 µM | 0.138 µM | 0.059 µM | 321 |  |  |  |  |  | O=C1Nc2cc(OCc3ccccc3)ccc2C1=O | 

The remaining lines, values behind:

Row | SMILES | IC50 [1] | Ki [1] | IC50 [2] | Ki [2] | Ratio Ki [3] | inhibition (INH) [4] | inhibition (INH) [5] | inhibition (INH) [6] | inhibition (INH) [7] | inhibition (INH) [9] | inhibition (INH) [8]
8 | Nc1cccc(CCc2ccccc2)c1 | 355 µM | 93.5 µM |  |  |  |  |  |  |  |  | 
9 | O=C1Nc2ccc(CCc3ccccc3)cc2C1=O | 4.88 µM | 1.29 µM | 1.4 µM | 0.603 µM | 2.13 | tde | tde | Active | Active |  | 
10 | O=C1Nc2ccc(/C=C/c3ccccc3)cc2C1=O | 0.233 µM | 0.061 µM | 0.009 µM | 0.004 µM | 15.8 |  |  |  |  |  | 
11 | Nc1cccc(-c2ccccc2)c1 | 68.6 µM | 18.1 µM |  |  |  |  |  |  |  |  | Not Active
12 | O=C1Nc2cc(CCc3ccccc3)ccc2C1=O | 6.93 µM | 1.83 µM | 9.93 µM | 4.28 µM | 0.427 |  |  |  |  |  | 
13 | Nc1ccc(Oc2ccc(Cl)cc2)cc1 | 29.3 µM | 7.72 µM | 16.8 µM | 7.24 µM | 1.07 |  |  |  |  |  | 
14 | Nc1ccc(-c2ccccc2)cc1 [BIPHENYL-4-AMINE] |  |  |  |  |  |  |  |  |  | Not Active | Not Active
15 | O=C1Nc2ccc(Oc3ccc(Cl)cc3)cc2C1=O | 12.2 µM | 3.21 µM | 0.066 µM | 0.028 µM | 113 |  |  |  |  |  | 
16 | Nc1cccc(Oc2ccccc2)c1 [3-PHENOXYANILINE] |  |  |  |  |  |  |  |  |  | Not Active | 
17 | Nc1cccc(/C=C/c2ccccc2)c1 | 30.4 µM | 8.01 µM | 5.74 µM | 2.47 µM | 3.24 |  |  |  |  |  | 
18 | O=C1Nc2cc(-c3ccccc3)ccc2C1=O | 4.64 µM | 1.22 µM | 8.52 µM | 3.67 µM | 0.333 |  |  |  |  |  | 
19 | O=C1Nc2cc(Oc3ccccc3)ccc2C1=O | 62.2 µM | 16.4 µM | 9.91 µM | 4.27 µM | 3.84 |  |  |  |  |  | 
20 | O=C1Nc2ccc(-c3ccccc3)cc2C1=O | 0.562 µM | 0.148 µM | 1.19 µM | 0.513 µM | 0.289 |  |  |  |  |  | 
21 | O=C1Nc2cc(/C=C/c3ccccc3)ccc2C1=O [(E)-6-STYRYLISATIN] | 2.72 µM | 0.717 µM |  |  |  |  |  |  |  |  | 
22 | O=C1Nc2ccc(CCCCc3ccccc3)cc2C1=O | 2.19 µM | 0.577 µM | 0.00066 µM | 0.00028 µM | 2030 |  |  |  |  |  | 
23 | O=C1Nc2ccc(OCc3ccccc3)cc2C1=O | 4.62 µM | 1.22 µM | 0.103 µM | 0.044 µM | 27.4 |  |  |  |  |  | 
24 | O=C1Nc2ccc(Oc3ccccc3)cc2C1=O | 9.44 µM | 2.49 µM | 1.54 µM | 0.663 µM | 3.75 |  |  |  |  |  | 
